Screening results: PubChem, several laboratories
sEH activator – activators of human soluble epoxide hydrolase; P34913; purified human sEH enzymatic activity, activator screen; activation, % at 2 µM; 91,000 compounds, 0.04% hits; AID 717; in the data active = activation above about 37%
Smad3 FoxH1 inh – inhibitors of human Smad3 transcription factor binding; P84022; TR-FRET Smad3/Dy647-FoxH1 peptide binding, europium anti-His; inhibition, % at 25 µM; 88,000 compounds, 0.29% hits; AID 630;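 active = compounds that reduce the energy-transfer binding signal between the protein and its labelled peptide by more than half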;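 also: 0% = Smad3 plus labelled peptide maximal FRET and 100% = peptide-only background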
Target sequence (P84022 whole entry, looked up): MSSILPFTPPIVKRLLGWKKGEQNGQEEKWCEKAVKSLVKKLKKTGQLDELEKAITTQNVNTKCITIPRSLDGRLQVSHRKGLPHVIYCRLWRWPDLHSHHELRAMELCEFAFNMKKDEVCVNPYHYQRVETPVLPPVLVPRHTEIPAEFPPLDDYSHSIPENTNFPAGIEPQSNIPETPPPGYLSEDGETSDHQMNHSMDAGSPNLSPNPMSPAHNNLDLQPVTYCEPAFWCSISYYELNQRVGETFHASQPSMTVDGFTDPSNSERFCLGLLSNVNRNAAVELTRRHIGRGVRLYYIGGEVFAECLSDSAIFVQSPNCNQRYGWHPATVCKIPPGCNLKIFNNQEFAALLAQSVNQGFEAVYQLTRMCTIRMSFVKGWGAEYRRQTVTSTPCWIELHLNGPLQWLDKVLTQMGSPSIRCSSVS
sEH inh – blocks human soluble epoxide hydrolase activity; P34913; recombinant human sEH enzymatic activity assay; inhibition, % at 2 µM; 91,000 compounds, 0.34% hits; AID 707; in the data active = inhibition above about 80%
Mac1 fbg inh – inhibitors of human CD11b/CD18 binding to fibrinogen | P05107+P11215 | K562 CD11b/CD18 adhesion to fibrinogen, ATPlite luminescence; Mn2+ added to activate the integrin | inhibition, % at 10 µM | 93,000 compounds, 0.54% hits | AID 1497;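 active = primary inhibition of 50% or more at 10 µM, then 40% or more on retest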
Rev-RRE block – disrupts HIV-1 Rev binding to RRE RNA | inhibition, % at 8 µM | 97,000 compounds, 0.79% hits | AID 704 | Rev peptide-RRE RNA binding, FRET;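 active = inhibition above the screen-wide mean plus 3 SD, cut at about 35% in these data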;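 also: 0% = median DMSO wells and 100% = median Neomycin B control wells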
Target sequence (P05866 whole entry, looked up): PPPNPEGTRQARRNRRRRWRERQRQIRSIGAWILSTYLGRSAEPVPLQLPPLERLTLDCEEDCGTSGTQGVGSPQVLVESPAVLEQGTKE
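assay system = Cy5-tagged RRE RNA duplex with fluorescein-tagged Rev peptide | incubation = 5 + 15 min at 25 °C | also added = labelled Rev peptide | measure = % inhibition of FRET ratio versus controls | benchmarks = DMSO wells as 0% and neomycin B wells as 100% inhibition | measured by = FRET fluorescence readout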
Mac1 fbg enh – CD11b/CD18-fibrinogen binding enhancement; activation, % at 10 µM; 93,000 compounds, 0.07% hits; K562 CD11b/CD18 adhesion to fibrinogen, ATPlite luminescence;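 active = 10 µM primary screen giving 50% or more activity, confirmed by 40% or more on retest at that dose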
* = called active by the depositor; . = no result shown; [ ] = another dose, or the depositor's remark. Shown are actives, neighbours in structure and some others; about 1.6% of the full set was active somewhere.

SMILES	sEH activator	Smad3 FoxH1 inh	sEH inh	Mac1 fbg inh	Rev-RRE block	Mac1 fbg enh
Fc1ccccc1NC(=S)NNc1ncc(C(F)(F)F)cc1Cl	8	.	-7	81*	2	-11
C[C@]12CCC(=O)C=C1CC[C@H]1[C@H]2C(=O)C[C@]2(C)C(CC(=O)O)=CC[C@@H]12	.	5	.	.	.	.
Nc1ccc2oc3ccc(N)cc3c(=O)c2c1	23	6	-22	10	37*	12
Cc1ccc(S(=O)(=O)Nc2ccccc2-c2ccccc2NS(=O)(=O)c2ccc(C)cc2)cc1	10	.	-8	.	-1	.
C/C(=N\Nc1cc(Cl)nc(C)n1)c1ccc(C)cc1	52*	.	-48	.	-1	.
CC(C)(C)n1ncc2c(=O)n(Cc3ccc(Cl)cc3Cl)cnc21	3	.	-4	50*	6	5
CC(C)c1ccc(S(=O)(=O)/N=C2/C=C(Sc3ncn[nH]3)C(=O)c3ccccc32)cc1	.	.	.	102*	.	-4
Cc1ccccc1-c1cc(C(=O)Nc2sc(C(=O)OC(C)C)c(C)c2C#N)c2ccccc2n1	-9	.	11	95*	4	-6
O=C(C1Cc2ccccc2CN1S(=O)(=O)c1ccc(F)cc1)N1CCCCCC1 (configuration not stated)	-2	77*[fluorescence artefact?]	0	.	5	.
COc1ccc(-c2nc3cc(NC(=O)Cc4ccc(OC)c(OC)c4)ccc3o2)cc1	-80	8	80*	.	4	.
O=C(Nc1cccc(F)c1)NC1CCCCC1	-88	6	88*	3	1	3
CCOc1ccc(C2C=C(c3ccc(C)cc3)Nc3nnnn32)cc1 (configuration not stated)	-1	1	3	5	39*	-5
Cc1ccc(N(Cc2ccccc2)Cc2ccccc2)cc1	.	6	.	.	.	.
O=C(CCSc1ccc(Cl)cc1)NC12CC3CC(CC(C3)C1)C2	-80	.	81*	3	16	-6
Nc1nnc(CCC2CCCCC2)s1	8	-5	-4	1	10	5
Clc1ccc(C2=CC(c3ccco3)n3ncnc3N2)cc1 (configuration not stated)	0	-1	0	.	122*[fluorescence artefact?]	.
CC(C)(C)C(=O)[C@@H]1[C@@H]2C(=O)N(Cc3ccccc3)C(=O)[C@@H]2[C@H]2c3ccccc3C=CN12	-3	15	2	-13	19	-4
Cc1cc(C(=O)CSc2nnc(-c3ccco3)o2)c(C)n1-c1ccc2c(c1)OCCO2	7	-7	-9	87*	10	4
Cc1[nH]nc2c1C(c1ccsc1C)C(C#N)=C(N)O2 (configuration not stated)	8	.	-8	-27	6	-3
Cc1ccc(C)c([C@@H]2NC(=O)c3ccccc3N2)c1	.	9	.	.	.	.
Cc1cccc(NC(=O)c2ccccc2O)c1C	-2	11	5	47	6	-6
NCCC[C@@H](N)C(=O)O	.	3	.	.	.	.
CN1CCc2c(sc3c2C(=O)NC(c2ccccn2)N3)C1 (configuration not stated)	4	3	-4	6	43*	2
CCOc1ccc2cc(/C=C/C(=O)c3ccco3)c(Cl)nc2c1	2	-5	-6	9	53*	0
CN(Cc1cc(Br)cc(Br)c1O)Cc1c(O)ccc2ccccc12	.	7	.	.	.	.
SMILES	sEH activator	Smad3 FoxH1 inh	sEH inh	Mac1 fbg inh	Rev-RRE block	Mac1 fbg enh
COC(=O)Nc1ccc(=O)n(Cc2c(Cl)cccc2Cl)c1	4	.	-2	.	2	.
OCCCc1nc2n(n1)C(c1cccs1)C=C(c1ccccc1)N2 (configuration not stated)	-5	5	2	0	137*[fluorescence artefact?]	-2
Cn1c2ccccc2c(=O)c2c(=O)n(C3CCCCC3)c(-c3ccco3)nc21	.	.	.	12	.	-2
O=C(CN1CCOc2ccccc21)NC1CCCCCCC1	-87	3	86*	.	6	.
CC1CCc2c(sc3nc(CN4CCOCC4)nc(NS(=O)(=O)c4cccc([N+](=O)[O-])c4)c23)C1 (configuration not stated)	5	.	-4	67*	4	-6
CC(=O)N[C@H](Cc1ccc(O)cc1)C(=O)O	.	-4	.	.	.	.
CN1CCCc2cc(C=O)ccc21	3	-3	2	.	4	.
O=C(NCc1ccccc1)C(c1ccncc1)N(C(=O)c1csnn1)C1CC1 (configuration not stated)	3	11	-5	.	6	.
N#Cc1c2c(c(NCc3ccco3)n3c1nc1ccccc13)CCC2	19	9	-19	2	20	3
Cn1c(SCC(=O)Nc2ccc(NC(=O)c3cccs3)cc2)nnc1-c1ccncc1	0	-2	-2	.	3	.
COC(=O)c1sc(NC(=O)c2cc(-c3ccccc3)nc3ccccc23)c(C#N)c1C	-12	.	15	104	-3	-10
c1ccc2c[n+](CCCC[n+]3ccc4ccccc4c3)ccc2c1	.	51*	.	.	.	.
CCOC(=O)CSc1nc2ccccc2c(=O)n1CC1CCC(C(=O)NCc2ccco2)CC1 (configuration not stated)	-82	13	82*	.	5	.
COC(=O)/C(C(C)=O)=C(\C=C\N(C)C)N(C)C	6	-3	-11	0	2	-5
Cc1cc(S(=O)(=O)Nc2nc(CN3CCOCC3)nc3sc4c(c23)CCCC4)ccc1F	-17	-3	15	2	1	-6
CCOC(=O)Cc1csc(NC(=O)c2sc3nc4ccc(C)cc4cc3c2N)n1	-4	.	7	.	81*[fluorescence artefact?]	.
Cc1csc(NC(=O)C2CCCN(S(=O)(=O)c3ccc(Br)s3)C2)n1 (configuration not stated)	-11	-1	12	7	12	-1
O=C(O)[C@H]1Cc2c([nH]c3ccccc23)[C@@H](CCCCO)N1	.	1	.	.	.	.
Cc1ccccc1OCCCCn1cnc2ccccc21	-1	3	2	95*	20	-7
Nc1nc(SC/C=C/C2CCCCC2)c2[nH]cnc2n1	.	-5	.	.	.	.
Cc1ccc2nc(/C(C#N)=C\c3ccc([N+](=O)[O-])o3)[nH]c2c1	2	.	-2	2	64*[fluorescence artefact?]	-2
CCOC(=O)c1ccc2c(c1)C1C=CCC1C(C(=O)O)N2 (configuration not stated)	.	.	.	-24	.	116*
CC(C)c1ccc(NC(=O)N2CCC(c3nc4ccccc4o3)CC2)cc1	-96	-2	96*	-14	7	-2
